Calls of active or inactive are those of the source. The calls are words filed in the database; no cut-off is given here.
Columns and labels:
[1] = AUClast in Sprague-Dawley rat model of bleomycin-induced pulmonary fibrosis at 5 mg/kg, po by LC-MS/MS analysis; type: ADME, organism-based; parameters: time 0 - last, dose 5 mg/kg, route po; conditions: in vivo
Summary of the method: (§1)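 Male Sprague-Dawley rats with induced pulmonary fibrosis; single i.v. (2.0 mg kg⁻¹) or p.o. (5.0 mg kg⁻¹) administration. Plasma samples stored at −70 °C; the supernatant was analysed by LC-MS/MS for PK parameters.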

[2] = AUC(infinity) in Sprague-Dawley rat model of bleomycin-induced pulmonary fibrosis at 5 mg/kg, po by LC-MS/MS analysis; type: ADME, organism-based; parameters: time infinity, dose 5 mg/kg, route po; conditions: in vivo; summary of the method: as §1
[3] = AUClast in Sprague-Dawley rat model of bleomycin-induced pulmonary fibrosis at 2 mg/kg, iv by LC-MS/MS analysis; type: ADME, organism-based; parameters: time 0 - last, dose 2 mg/kg, route iv; conditions: in vivo; summary of the method: as §1
[4] = Half life in Sprague-Dawley rat model of bleomycin-induced pulmonary fibrosis at 5 mg/kg, po by LC-MS/MS analysis; type: ADME, organism-based; conditions: in vivo; summary of the method: as §1
[5] = Clearance in Sprague-Dawley rat model of bleomycin-induced pulmonary fibrosis at 2 mg/kg, iv by LC-MS/MS analysis; type: ADME, organism-based; conditions: in vivo; summary of the method: as §1
HFL1 [6] = assay: Antiproliferative activity against human HFL1 cells assessed as reduction in cell proliferation measured after 24 hrs by CCK-8 assay; type: functional, cell-based; conditions: HFL1, 24 h
Summary of the method: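 Human fetal lung fibroblasts (HFL-1); growth inhibition quantified with CCK-8; IC50 averaged from 3 experiments, each in duplicate.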

[7] = AUC(infinity) in Sprague-Dawley rat model of bleomycin-induced pulmonary fibrosis at 2 mg/kg, iv by LC-MS/MS analysis; type: ADME, organism-based; parameters: time infinity, dose 2 mg/kg, route iv; conditions: in vivo; summary of the method: as §1
[8] = Half life in Sprague-Dawley rat model of bleomycin-induced pulmonary fibrosis at 2 mg/kg, iv by LC-MS/MS analysis; type: ADME, organism-based; conditions: in vivo; summary of the method: as §1
[9] = Cmax in Sprague-Dawley rat model of bleomycin-induced pulmonary fibrosis at 10 mg/kg, po by LC-MS/MS analysis; type: ADME, organism-based; parameters: dose 10 mg/kg, route po; conditions: in vivo
[10] = AUC(infinity) in Sprague-Dawley rat model of bleomycin-induced pulmonary fibrosis at 10 mg/kg, po by LC-MS/MS analysis; type: ADME, organism-based; parameters: time infinity, dose 10 mg/kg, route po; conditions: in vivo
HFL1 [11] = assay: Antifibrotic activity in TGF-beta1-induced HFL1 cell injury assessed as down regulation of collagen 1 mRNA expression at 3 mM measured after 24 hrs by RT-PCR analysis; type: functional, cell-based; conditions: Homo sapiens
Summary of the method: (§2)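 TGF-β1-induced HFL-1 cells treated 24 h (test range 0.625–10 μM; comparator 3 mM); collagen 1 and collagen 3 mRNA measured by RT-PCR; mean of n = 3.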

[12] = Cmax in Sprague-Dawley rat model of bleomycin-induced pulmonary fibrosis at 2 mg/kg, iv by LC-MS/MS analysis; type: ADME, organism-based; parameters: dose 2 mg/kg, route iv; conditions: in vivo; summary of the method: as §1
[13] = Oral bioavailability in Sprague-Dawley rat model of bleomycin-induced pulmonary fibrosis at 10 mg/kg by LC-MS/MS analysis; type: ADME, organism-based; conditions: in vivo
Rattus norvegicus = assay: Antifibrotic activity against bleomycin-induced pulmonary fibrosis in Sprague-Dawley rat assessed as reduction in lung histopathological changes at 100 mg/kg, po administered daily for 1 to 14 days starting from post bleomycin stimulation by H and E staining based assay; type: functional, organism-based; conditions: time 1-14 day
Summary of the method: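 Bleomycin-induced lung fibrosis in SD rats; oral dosing daily from day 1 for 14 days; saline for sham and bleomycin groups; comparator 100 mg kg⁻¹ d, test doses 2 and 6 mg kg⁻¹ d; lung pathology assessed by HE histology.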

HFL1 [14] = assay: Antifibrotic activity in TGF-beta1-induced HFL1 cell injury assessed as down regulation of collagen 3 mRNA expression at 3 mM measured after 24 hrs by RT-PCR analysis; type: functional, cell-based; conditions: Homo sapiens; summary of the method: as §2
[15] = AUClast in Sprague-Dawley rat model of bleomycin-induced pulmonary fibrosis at 10 mg/kg, po by LC-MS/MS analysis; type: ADME, organism-based; parameters: time 0 - last, dose 10 mg/kg, route po; conditions: in vivo
[16] = Tmax in Sprague-Dawley rat model of bleomycin-induced pulmonary fibrosis at 10 mg/kg, po by LC-MS/MS analysis; type: ADME, organism-based; conditions: in vivo
HFL1 [17] = assay: Antifibrotic activity in TGF-beta1-induced HFL1 cell injury assessed as alpha-SMA expression at 3 mM measured after 48 hrs by Western blot analysis (reference value: 100%); type: functional, Homo sapiens
Summary of the method: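 HFL-1 cells stimulated with TGF-β1; α-SMA protein detected by Western blot with anti-α-SMA antibody, normalised to tubulin; mean of n = 3.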

[18] = Half life in Sprague-Dawley rat model of bleomycin-induced pulmonary fibrosis at 10 mg/kg, po by LC-MS/MS analysis; type: ADME, organism-based; conditions: in vivo
[19] = Clearance in Sprague-Dawley rat model of bleomycin-induced pulmonary fibrosis at 1 mg/kg, iv by LC-MS/MS analysis; type: ADME, organism-based; conditions: in vivo
[20] = Half life in Sprague-Dawley rat model of bleomycin-induced pulmonary fibrosis at 1 mg/kg, iv by LC-MS/MS analysis; type: ADME, organism-based; conditions: in vivo
[21] = AUClast in Sprague-Dawley rat model of bleomycin-induced pulmonary fibrosis at 1 mg/kg, iv by LC-MS/MS analysis; type: ADME, organism-based; parameters: time 0 - last, dose 1 mg/kg, route iv; conditions: in vivo
[22] = Cmax in Sprague-Dawley rat model of bleomycin-induced pulmonary fibrosis at 5 mg/kg, po by LC-MS/MS analysis; type: ADME, organism-based; parameters: dose 5 mg/kg, route po; conditions: in vivo; summary of the method: as §1
[23] = AUC(infinity) in Sprague-Dawley rat model of bleomycin-induced pulmonary fibrosis at 1 mg/kg, iv by LC-MS/MS analysis; type: ADME, organism-based; parameters: time infinity, dose 1 mg/kg, route iv; conditions: in vivo
[24] = Oral bioavailability in Sprague-Dawley rat model of bleomycin-induced pulmonary fibrosis at 5 mg/kg by LC-MS/MS analysis; type: ADME, organism-based; conditions: in vivo
Summary of the method: (§3)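 Male Sprague-Dawley rats with induced pulmonary fibrosis were dosed 2.0 mg kg⁻¹ i.v. or 5.0 mg kg⁻¹ p.o. Plasma was stored at -70 °C, and the supernatant was analysed by LC-MS/MS.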

[25] = Tmax in Sprague-Dawley rat model of bleomycin-induced pulmonary fibrosis at 5 mg/kg, po by LC-MS/MS analysis; type: ADME, organism-based; conditions: in vivo; summary of the method: as §3

Cc1cc(=O)n(-c2ccc(N3CCC(Cc4cccc(C(F)(F)F)c4)CC3)c(Cl)c2)c(C)n1
AUC(0-t) [1]: 5180 ng·h/mL
AUC(0-inf) [2]: 7080 ng·h/mL
AUC(0-t) [3]: 2460 ng·h/mL
half-life [4]: 11.8 h
clearance [5]: 10.3 mL/min/kg
IC50 (HFL1 [6]): 60 µM
AUC(0-inf) [7]: 3220 ng·h/mL
half-life [8]: 13.5 h

Cc1cc(=O)n(-c2ccc(N3CCC(Cc4ccc(F)cc4)CC3)c(F)c2)c(C)n1
IC50 (HFL1 [6]): 110 µM

Cc1cc(=O)n(-c2ccc(N3CCC(Cc4cccc5cccnc45)CC3)c(Cl)c2)c(C)n1
IC50 (HFL1 [6]): 120 µM

Cc1cccc(CC2CCN(c3ccc(-n4c(C)nc(C)cc4=O)cc3F)CC2)c1
IC50 (HFL1 [6]): 100 µM

Cc1cc(=O)n(-c2ccc(N3CCC(Cc4cccc(F)c4)CC3)c(Cl)c2)c(C)n1
IC50 (HFL1 [6]): 60 µM

Cc1cc(=O)n(-c2ccc(N3CCC(Cc4ccccc4Cl)CC3)c(Cl)c2)c(C)n1
IC50 (HFL1 [6]): 70 µM

Cc1ccc(=O)n(-c2ccccc2)c1 [PIRFENIDONE]
Cmax [9]: 5070 ng/mL
AUC(0-inf) [10]: 3460 ng·h/mL
Activity (HFL1 [11]): Active
Cmax [12]: 1010 ng/mL
bioavailability [13]: 107%
Activity (Rattus norvegicus): Active
AUC(0-t) [3]: 649 ng·h/mL
Activity (HFL1 [14]): Active
AUC(0-t) [15]: 3460 ng·h/mL
Tmax [16]: 0.3 h
clearance [5]: 53.3 mL/min/kg
IC50 (HFL1 [6]): 9150 µM
Activity (HFL1 [17]): 83.71%
AUC(0-inf) [7]: 650 ng·h/mL
half-life [18]: 0.4 h
half-life [8]: 0.4 h

Cc1cc(=O)n(-c2ccc(N3CCC(Cc4cc(F)c(F)c(F)c4)CC3)c(Cl)c2)c(C)n1
AUC(0-t) [1]: 5690 ng·h/mL
AUC(0-inf) [2]: 6360 ng·h/mL
AUC(0-t) [3]: 2190 ng·h/mL
half-life [4]: 8.41 h
clearance [5]: 13.8 mL/min/kg
IC50 (HFL1 [6]): 60 µM
AUC(0-inf) [7]: 2400 ng·h/mL
half-life [8]: 8.2 h

Cc1cc(=O)n(-c2ccc(N3CCC(Cc4ccc5ccccc5c4)CC3)c(Cl)c2)c(C)n1
IC50 (HFL1 [6]): 90 µM

Cc1cc(=O)n(-c2ccc(N3CCC(Cc4cccc5ccccc45)CC3)c(F)c2)c(C)n1
AUC(0-t) [1]: 1560 ng·h/mL
AUC(0-inf) [2]: 1600 ng·h/mL
AUC(0-t) [3]: 1110 ng·h/mL
half-life [4]: 5.21 h
clearance [5]: 29.8 mL/min/kg
IC50 (HFL1 [6]): 60 µM
AUC(0-inf) [7]: 1130 ng·h/mL
half-life [8]: 5.27 h

Cc1cc(=O)n(-c2ccc(N3CCC(Cc4cccc(F)c4)CC3)nc2)c(C)n1
IC50 (HFL1 [6]): 130 µM

Cc1cc(=O)n(-c2cnc(N3CCC(Cc4cccc(F)c4)CC3)c(Cl)c2)c(C)n1
IC50 (HFL1 [6]): 60 µM

Cc1cc(=O)n(-c2ccc(N3CCC(Cc4cccc(F)c4)CC3)cn2)c(C)n1
IC50 (HFL1 [6]): 130 µM

Cc1cc(=O)n(-c2ccc(N3CCC(Oc4cccc(F)c4)CC3)c(F)c2)c(C)n1
IC50 (HFL1 [6]): 110 µM

Cc1cc(=O)n(-c2ccc(N3CCC(Cc4cccc(Cl)c4)CC3)c(Cl)c2)c(C)n1
AUC(0-t) [1]: 1750 ng·h/mL
AUC(0-inf) [2]: 2030 ng·h/mL
AUC(0-t) [3]: 898 ng·h/mL
half-life [4]: 9.6 h
clearance [5]: 15.8 mL/min/kg
IC50 (HFL1 [6]): 50 µM
AUC(0-inf) [7]: 1060 ng·h/mL
half-life [8]: 10.9 h

Cc1cc(=O)n(-c2ccc(N3CCC(Cc4ccccc4-c4ccccc4)CC3)c(Cl)c2)c(C)n1
IC50 (HFL1 [6]): 70 µM

Cc1cc(=O)n(-c2ccc(N3CCC(Nc4cccc(C(F)(F)F)c4)CC3)c(Cl)c2)c(C)n1
IC50 (HFL1 [6]): 60 µM

C=CCc1ccccc1OC1CCN(c2ccc(-n3c(C)nc(C)cc3=O)cc2Cl)CC1
IC50 (HFL1 [6]): 70 µM

Cc1cc(=O)n(-c2cnc(N3CCC(Oc4cccc(F)c4)CC3)c(Cl)c2)c(C)n1
IC50 (HFL1 [6]): 70 µM

Cc1cc(=O)n(-c2ccc(N3CCOCC3)c(F)c2)c(C)n1
clearance [19]: 1.67 mL/min/kg
AUC(0-t) [1]: 32600 ng·h/mL
AUC(0-inf) [2]: 33500 ng·h/mL
half-life [20]: 4.3 h
AUC(0-t) [21]: 7130 ng·h/mL
half-life [4]: 4.3 h
Cmax [22]: 4720 ng/mL
AUC(0-inf) [23]: 7290 ng·h/mL
IC50 (HFL1 [6]): 6540 µM
bioavailability [24]: 92%
Tmax [25]: 0.5 h

Cc1cc(=O)n(-c2ccc(N3CCC(COc4cccc(F)c4)CC3)c(Cl)c2)c(C)n1
AUC(0-t) [1]: 1550 ng·h/mL
AUC(0-inf) [2]: 3410 ng·h/mL
AUC(0-t) [3]: 1450 ng·h/mL
half-life [4]: 5.26 h
clearance [5]: 10.8 mL/min/kg
IC50 (HFL1 [6]): 50 µM
AUC(0-inf) [7]: 3260 ng·h/mL
half-life [8]: 6.73 h

Reference: ChEMBL document CHEMBL5136958, “The development of HEC-866 and its analogues for the treatment of idiopathic pulmonary fibrosis” (RSC Med Chem, 2021)
